In brackets after ≈: the same amount, converted by molar mass. Activity calls are given as the source filed them. The rule behind the calls is not given here.
Columns and labels:
[1] = target: T1, Corticotropin-releasing factor receptor 1 (Homo sapiens, UniProt P34998); experiment: Displacement of [125I]-CRF from human CRF1 receptor expressed in HEK293 cells after 2 hrs by scintillation counting; format: cell-based
T1 sequence (P34998 whole entry): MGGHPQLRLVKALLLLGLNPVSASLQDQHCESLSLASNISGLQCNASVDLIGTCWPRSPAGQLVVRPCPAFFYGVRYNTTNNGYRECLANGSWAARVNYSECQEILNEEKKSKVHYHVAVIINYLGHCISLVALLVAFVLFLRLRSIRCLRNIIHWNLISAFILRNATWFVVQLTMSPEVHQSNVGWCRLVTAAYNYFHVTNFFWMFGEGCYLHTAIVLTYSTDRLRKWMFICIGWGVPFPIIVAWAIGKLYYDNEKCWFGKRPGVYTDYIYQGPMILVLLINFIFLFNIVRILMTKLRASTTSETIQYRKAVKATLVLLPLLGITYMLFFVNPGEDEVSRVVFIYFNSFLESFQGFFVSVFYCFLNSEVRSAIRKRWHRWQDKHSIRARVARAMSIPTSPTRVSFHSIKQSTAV
Outline: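 Scintillation proximity assay using HEK293/human CRF1 membranes (5 µg/well), WGA-coated SPA beads (1 mg/well) and 0.1 nM [125I] human/rat CRF. Buffer: PBS-type salts, 10 mM MgCl2, 2 mM EGTA, 1.5% BSA, protease inhibitors, pH 7.0. Incubated over 2 h at room temperature, then centrifuged and counted. Nonspecific binding defined with 0.4 µM sauvagine. IC50 from concentration-response curve of % total specific binding.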

[2] = target: T1, Corticotropin-releasing factor receptor 1; experiment: Antagonist activity at human CRF1 receptor expressed in HEK293 cells assessed as inhibition of CRF-induced intracellular cAMP production preincubated for 30 mins before CRF addition measured after 30 mins by enzyme immunoassay; format: functional, cell-based
[3] = Aqueous solubility of the compound in Dulbecco's phosphate-buffered saline at pH 7.4 by high-throughput HPLC method; format: physicochemical
Outline: (§1)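 A 10 mM DMSO stock of compound was diluted 1:100 into buffer in a filter plate and shaken 15 min at room temperature, then filtered. Filtrate analysed by reverse-phase HPLC-UV against an external DMSO standard. Buffers: pH 1.2 HCl/NaCl; pH 5 and 9 Britton–Robinson (acetate/phosphate/borate with KCl, NaOH-adjusted); pH 7.4 Dulbecco's PBS.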

[4] = Solubility of the compound in HCl/NaCl at pH 1.2 by high-throughput HPLC method; format: physicochemical; details: HCl/NaCl solution; outline: as §1
[5] = Dissociation constant, pKa of the compound; format: physicochemical
[6] = Solubility of the compound in Britton-Robinson buffer at pH 5 by high-throughput HPLC method; format: physicochemical; outline: as §1
[7] = Solubility of the compound in Britton-Robinson buffer at pH 9 by high-throughput HPLC method; format: physicochemical; outline: as §1
Mus musculus [8] = experiment: Anxiolytic activity in po dosed BALB/c mouse assessed as increase in time spent on illuminated box administered 60 mins before test measured for 5 mins by light-dark test; format: functional, organism-based
Outline: (§2)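 Male BALB/c mice, n = 10/group, dosed orally 1 h before test. Animals were habituated to 10 lx for at least 2 h (room at 150 lx) and placed in the dark compartment at start. Observed for 5 min, scoring time in the illuminated box and number of tunnel crossings. Mean ± S.E.M., Dunnett test versus vehicle.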

Mus musculus [9] = experiment: Anxiolytic activity in po dosed BALB/c mouse assessed as increase in number of tunnel crossings administered 60 mins before test measured for 5 mins by light-dark test; format: functional, organism-based; outline: as §2
Mus musculus [10] = experiment: Anxiolytic activity in BALB/c mouse assessed as increase in time spent on illuminated box at 30 mg/kg, po administered 60 mins before test measured for 5 mins by light-dark test; format: functional, organism-based; parameters: dose 30 mg/kg; outline: as §2
Mus musculus [11] = experiment: Anxiolytic activity in po dosed BALB/c mouse assessed as increase in number of tunnel crossings at 30 mg/kg, po administered 60 mins before test measured for 5 mins by light-dark test; format: functional, organism-based; parameters: dose 30 mg/kg; outline: as §2
Rattus norvegicus [12] = experiment: Inhibition of CRF-induced ACTH release in Fischer 344 rat plasma at 30 mg/kg, po administered 60 mins before CRF challenge by RIA; format: functional, organism-based; parameters: dose 30 mg/kg
Outline: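 Male Fischer 344 rats (152–177 g) dosed orally 1 h before subcutaneous CRF at 10 µg/kg; controls got vehicle 5% DMSO/5% Cremophor/90% saline. Trunk blood taken 30 min after CRF into EDTA and spun. Plasma ACTH measured in duplicate by immunoradiometric kit against ACTH standard curve. n = 5–6 rats; mean ± S.E.M.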

[13] = Half life in Fischer 344 rat at 3 mg/kg, iv; format: ADME, organism-based; parameters: dose 3 mg/kg, route intravenous; details: in vivo
Outline: (§3)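 Fasted F344 rats (n = 3 per dose, 189.4–205.9 g) received 3 mg/kg iv in 5% EtOH-0.02 mol/L HCl/5% glucose, or 10 mg/kg po in 5% DMSO/5% Cremophor EL/HCl/water. Blood sampled at 0.083 h (iv only), then 0.25–8 h. Brain taken 1 h after po dosing and homogenized. Samples protein-precipitated with imipramine internal standard and quantified by LC–MS/MS (ESI+). Mean ± SEM.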

Rattus norvegicus [14] = experiment: AUC (infinity) in Fischer 344 rat at 3 mg/kg, iv; format: ADME, organism-based, Plasma; parameters: time infinity, dose 3 mg/kg, route intravenous; details: in vivo
Outline: (§4)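 Fasted F344 rats (n = 3 per dose, 189.4–205.9 g). iv: 3 mg kg−1 given as 3 mg mL−1 in 5% ethanol-0.02 mol L−1 HCl/5% glucose. p.o.: 10 mg kg−1 given as 2 mg mL−1 in 5% DMSO/5% Cremophor EL/equivalent HCl/H2O. Blood sampled at 0.083 h (iv only), then 0.25, 0.5, 1, 2, 4, 6 and 8 h. Plasma extracted with MeOH/MeCN containing imipramine internal standard and measured by positive-ESI LC–MS/MS. Results given as mean ± SEM.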

[15] = Volume of distribution at steady state in Fischer 344 rat at 3 mg/kg, iv; format: ADME, organism-based; parameters: dose 3 mg/kg, route intravenous; details: in vivo, read-out: Vdss; outline: as §3
[16] = Total blood clearance in Fischer 344 rat at 3 mg/kg, iv; format: ADME, organism-based; parameters: dose 3 mg/kg, route intravenous; details: whole blood; outline: as §3
[17] = Cmax in Fischer 344 rat at 10 mg/kg, po; format: ADME, organism-based; parameters: dose 10 mg/kg, route oral; details: in vivo; outline: as §3
[18] = Tmax in Fischer 344 rat at 10 mg/kg, po; format: ADME, organism-based; parameters: dose 10 mg/kg, route oral; details: in vivo; outline: as §3
Rattus norvegicus [19] = experiment: AUC (infinity) in Fischer 344 rat at 10 mg/kg, po; format: ADME, organism-based, Plasma; parameters: time infinity, dose 10 mg/kg, route oral; details: in vivo; outline: as §4
[20] = Oral bioavailability in Fischer 344 rat at 10 mg/kg; format: ADME, organism-based; details: in vivo; outline: as §3
[21] = Ratio of drug level in brain to plasma in Fischer 344 rat at 10 mg/kg, po after 1 hr; format: ADME, organism-based; parameters: dose 10 mg/kg, route oral; details: brain and plasma, read-out: BPR; outline: as §3

Structure (SMILES)	IC50 [1] [nM]	IC50 [2] [nM]	solubility [3] [µM]	other results
CCN(CC)c1ccc(C(F)(F)F)c2nc(-c3c(OC)cc(COC)cc3OC)c(C)cc12	288	259	< 0.2	–
CCN(CCOC)c1ccc(C)c2nc(-c3c(OC)cc(COC)cc3OC)c(C)cc12	–	–	7.2 (≈ 3.16 µg/mL)	–
CCN(CC)c1ccc(F)c2nc(-c3c(OC)cc(COC)cc3OC)c(C)cc12	226	67	10.5 (≈ 4.33 µg/mL)	–
CCN(CC)c1ccc(OC)c2nc(-c3c(OC)cc(COC)cc3OC)ccc12	202	332	38.2 (≈ 15.7 µg/mL)	–
CCN(CC)c1ccc(C)c2nc(-c3c(OC)cc(COC)cc3OC)ccc12	–	–	< 0.2	–
CCN(CC)c1ccc(C(F)F)c2nc(-c3c(OC)cc(COC)cc3OC)c(C)cc12	414	–	< 0.2	–
CCN(CC)c1ccc(C)c2nc(-c3c(OC)cc(COC)cc3OC)c(F)cc12	–	–	< 0.2	–
CCN(CC)c1ccc(C)c2nc(-c3c(OC)cc(COC)cc3OC)c(Cl)cc12	–	–	< 0.2	–
COCCN(CC(C)C)c1ccc(OC)c2nc(-c3c(OC)cc(COC)cc3OC)c(C)cc12	156	65	8.7 (≈ 4.2 µg/mL)	–
CCN(CC)c1ccc(COC)c2nc(-c3c(OC)cc(COC)cc3OC)c(C)cc12	> 1000	–	2.9 (≈ 1.27 µg/mL)	–
CCN(CCOC)c1ccc(OC)c2nc(-c3c(OC)cc(COC)cc3OC)c(C)cc12	392	–	89.4 (≈ 40.6 µg/mL)	–
CCN(CC)c1ccc(OC)c2nc(-c3c(OC)cc(COC)cc3OC)c(Cl)cc12	144	57	1.9 (≈ 0.845 µg/mL)	–
CCN(CC)c1ccc(C)c2nc(-c3c(OC)cc(COC)cc3OC)c(C)cc12	–	–	1.7 (≈ 0.695 µg/mL)	solubility [4]: > 100 µM; pKa [5]: 5.86; solubility [6]: 22 µM (≈ 8.99 µg/mL); solubility [7]: 2 µM (≈ 0.817 µg/mL)
CCCN(CCC)c1ccc(C)c2nc(-c3c(OC)cc(COC)cc3OC)c(C)cc12	–	–	2 (≈ 0.873 µg/mL)	–

Further lines, with some results ahead:

IC50 [1] [nM]	IC50 [2] [nM]	solubility [3] [µM]	Structure (SMILES)	other results
62	28	< 0.2	CCN(CC)c1ccc(Cl)c2nc(-c3c(OC)cc(COC)cc3OC)c(C)cc12	–
118	75	4.6 (≈ 1.97 µg/mL)	CCN(CC)c1ccc(OC)c2nc(-c3c(OC)cc(COC)cc3OC)c(F)cc12	–
102	36	3.2 (≈ 1.34 µg/mL)	CCN(CC)c1ccc(C#N)c2nc(-c3c(OC)cc(COC)cc3OC)c(C)cc12	solubility [4]: > 100 µM; pKa [5]: < 3; solubility [6]: 2.1 µM (≈ 0.881 µg/mL); solubility [7]: 4.2 µM (≈ 1.76 µg/mL)
108	32	12.1 (≈ 5.31 µg/mL)	CCc1cc2c(N(CC)CC)ccc(OC)c2nc1-c1c(OC)cc(COC)cc1OC	–
67	22	3.7 (≈ 1.59 µg/mL)	CCN(CC)c1ccc(OC)c2nc(-c3c(Cl)cc(COC)cc3OC)c(C)cc12	Activity (Mus musculus [8]): Dose-dependent effect; Activity (Mus musculus [9]): Dose-dependent effect; Activity (Mus musculus [10]): Active; Activity (Mus musculus [11]): Active
99	43	17.3 (≈ 6.83 µg/mL)	CCN(CC)c1ccc(OC)c2nc(-c3c(OC)cc(C)cc3OC)c(C)cc12	–
105	99	< 0.2	CCCN(CCC)c1ccc(OC)c2nc(-c3c(OC)cc(COC)cc3OC)c(C)cc12	–
110	91	74 (≈ 31.4 µg/mL)	CCN(CC)c1ccc(OC)c2nc(-c3c(OC)cc(COC)cc3OC)c(C)cc12	solubility [4]: > 100 µM; pKa [5]: 6.01; solubility [6]: 98.2 µM (≈ 41.7 µg/mL); solubility [7]: 71 µM (≈ 30.1 µg/mL); Activity (Rattus norvegicus [12]): Active; Activity (Mus musculus [8]): Dose-dependent effect; Activity (Mus musculus [9]): Dose-dependent effect; half-life [13]: 1.73 h; AUC (Rattus norvegicus [14]): 1.542 µg/mL/h; Vd [15]: 2.15 L/kg; clearance [16]: 44 mL/min/kg; Cmax [17]: 305 ng/mL; Tmax [18]: 0.5 h; AUC (Rattus norvegicus [19]): 0.845 µg/mL/h; bioavailability [20]: 16.4%; Kp at 1 h [21]: 0.61
132	63	11 (≈ 4.46 µg/mL)	CCN(CC)c1ccc(OC)c2nc(-c3c(OC)cc(C#N)cc3OC)c(C)cc12	–
